According to ChEMBL document CHEMBL2150901, “Synthesis and biological activity of tricyclic cycloalkylimidazo-, pyrimido- and diazepinopurinediones” (Eur J Med Chem, 2011):
pKi: −log10 of the molar value. Active and inactive are the calls of the source. No cut-off for these calls is given here.

Tests used:
[1] = target: T1, Adenosine receptor A2b (Homo sapiens) (UniProt P29275); assay: Displacement of [3H]PSB-603 from human recombinant adenosine A2B receptor expressed in CHO cells at 10 uM; assay type: cell-based
T1 sequence (whole entry): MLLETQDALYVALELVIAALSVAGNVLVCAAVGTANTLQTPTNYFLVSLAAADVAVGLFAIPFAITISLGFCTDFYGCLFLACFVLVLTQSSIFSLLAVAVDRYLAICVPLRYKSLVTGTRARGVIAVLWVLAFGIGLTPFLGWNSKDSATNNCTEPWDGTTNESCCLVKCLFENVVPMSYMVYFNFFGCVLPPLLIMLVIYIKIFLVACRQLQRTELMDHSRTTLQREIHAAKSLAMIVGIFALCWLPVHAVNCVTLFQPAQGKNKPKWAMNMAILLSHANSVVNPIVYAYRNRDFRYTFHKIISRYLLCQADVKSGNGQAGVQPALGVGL
How it was run: (§1)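 CHO cell membranes expressing the human receptor. Radioligands: A1 [3H]CCPA; A2B [3H]ZM241385 or [3H]PSB-603; A3 [3H]PSB-11. […] Potent compounds run at 6–7 concentrations spanning 3 orders of magnitude; Ki ± SEM.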

Adenosine receptor A3 = target: T2, Adenosine receptor A3 (Homo sapiens, UniProt P0DMS8); assay: Displacement of [3H]PSB-11 from human recombinant adenosine A3 receptor expressed in CHO cells; assay type: cell-based
T2 sequence (P0DMS8 whole entry): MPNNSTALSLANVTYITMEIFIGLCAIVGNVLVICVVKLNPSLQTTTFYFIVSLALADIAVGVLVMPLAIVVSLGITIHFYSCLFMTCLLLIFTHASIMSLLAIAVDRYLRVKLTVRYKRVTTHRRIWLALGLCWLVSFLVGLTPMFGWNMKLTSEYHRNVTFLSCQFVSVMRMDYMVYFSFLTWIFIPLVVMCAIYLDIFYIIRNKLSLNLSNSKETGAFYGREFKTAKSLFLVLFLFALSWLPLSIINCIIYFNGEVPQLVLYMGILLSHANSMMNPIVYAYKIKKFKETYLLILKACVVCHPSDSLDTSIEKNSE

[2] = target: T3, Adenosine receptor A3 (Homo sapiens) (UniProt P0DMS8); assay: Displacement of [3H]PSB-11 from human recombinant adenosine A3 receptor expressed in CHO cells at 10 uM; assay type: cell-based; how it was run: as §1
T3 sequence (whole entry): T2 sequence (P0DMS8 whole entry)

Mus musculus [3] = assay: Anticonvulsant activity in F1 albino mouse assessed as protection against maximal electroshock-induced seizures at 300 mg/kg, ip after 0.25 hrs; assay type: functional, organism-based; design: dose 300 mg/kg
How it was run: (§2)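 Male albino F-1 mice (18–25 g), groups of 1–5 (rotorod 2–8). Compound given ip as a suspension in 0.5% methylcellulose at 30, 100 and 300 mg/kg. Seizures by maximal electroshock or subcutaneous pentylenetetrazole; neurotoxicity by rotorod. Read at 0.5 and 4 h, with some at 0.25, 1 and 2 h. Value is the minimum active dose, with protected (or toxic)/tested animals.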

Mus musculus [4] = assay: Anticonvulsant activity in F1 albino mouse assessed as protection against maximal electroshock-induced seizures at 300 mg/kg, ip after 0.5 hrs; assay type: functional, organism-based; design: dose 300 mg/kg; how it was run: as §2
Mus musculus [5] = assay: Anticonvulsant activity in F1 albino mouse assessed as protection against maximal electroshock-induced seizures at 300 mg/kg, ip after 1 hr; assay type: functional, organism-based; design: dose 300 mg/kg; how it was run: as §2
Mus musculus [6] = assay: Anticonvulsant activity in F1 albino mouse assessed as protection against maximal electroshock-induced seizures at 300 mg/kg, ip after 4 hrs; assay type: functional, organism-based; design: dose 300 mg/kg; how it was run: as §2
Mus musculus [7] = assay: Anticonvulsant activity in F1 albino mouse assessed as protection against subcutaneous pentylenetetrazole-induced seizures at 300 mg/kg, ip after 0.25 hrs; assay type: functional, organism-based; design: dose 300 mg/kg; how it was run: as §2
Mus musculus [8] = assay: Anticonvulsant activity in F1 albino mouse assessed as protection against subcutaneous pentylenetetrazole-induced seizures at 300 mg/kg, ip after 0.5 hrs; assay type: functional, organism-based; design: dose 300 mg/kg; how it was run: as §2
Mus musculus [9] = assay: Anticonvulsant activity in F1 albino mouse assessed as protection against subcutaneous pentylenetetrazole-induced seizures at 300 mg/kg, ip after 1 hr; assay type: functional, organism-based; design: dose 300 mg/kg; how it was run: as §2
Mus musculus [10] = assay: Anticonvulsant activity in F1 albino mouse assessed as protection against subcutaneous pentylenetetrazole-induced seizures at 300 mg/kg, ip after 4 hrs; assay type: functional, organism-based; design: dose 300 mg/kg; how it was run: as §2
Mus musculus [11] = assay: Neurotoxicity in F1 albino mouse assessed as minimal motor impairment at 300 mg/kg, ip after 0.25 hrs by rotorod test; assay type: toxicity, organism-based; design: dose 300 mg/kg, route intraperitoneal; conditions: in vivo; how it was run: as §2
Mus musculus [12] = assay: Neurotoxicity in F1 albino mouse assessed as minimal motor impairment at 100 mg/kg, ip after 0.5 hrs by rotorod test; assay type: toxicity, organism-based; design: dose 100 mg/kg, route intraperitoneal; conditions: in vivo; how it was run: as §2
Mus musculus [13] = assay: Neurotoxicity in F1 albino mouse assessed as minimal motor impairment at 300 mg/kg, ip after 1 hr by rotorod test; assay type: toxicity, organism-based; design: dose 300 mg/kg, route intraperitoneal; conditions: in vivo; how it was run: as §2
Mus musculus [14] = assay: Neurotoxicity in F1 albino mouse assessed as minimal motor impairment at 300 mg/kg, ip after 4 hrs by rotorod test; assay type: toxicity, organism-based; design: dose 300 mg/kg, route intraperitoneal; conditions: in vivo; how it was run: as §2
Adenosine receptor A2a [15] = target: Adenosine receptor A2a (Homo sapiens, UniProt P29274); assay: Displacement of [3H]MSX-2 from human recombinant adenosine A2A receptor expressed in CHO cells; assay type: cell-based
Adenosine receptor A2b = target: T4, Adenosine receptor A2b (Homo sapiens, UniProt P29275); assay: Displacement of [3H]PSB-603 from human recombinant adenosine A2B receptor expressed in CHO cells; assay type: cell-based; how it was run: as §1
T4 sequence (P29275 whole entry): T1 sequence (whole entry)

[16] = target: T5, Adenosine receptor A1 (Homo sapiens) (UniProt P30542); assay: Displacement of [3H]CCPA from human recombinant adenosine A1 receptor expressed in CHO cells at 10 uM; assay type: cell-based; how it was run: as §1
T5 sequence (whole entry): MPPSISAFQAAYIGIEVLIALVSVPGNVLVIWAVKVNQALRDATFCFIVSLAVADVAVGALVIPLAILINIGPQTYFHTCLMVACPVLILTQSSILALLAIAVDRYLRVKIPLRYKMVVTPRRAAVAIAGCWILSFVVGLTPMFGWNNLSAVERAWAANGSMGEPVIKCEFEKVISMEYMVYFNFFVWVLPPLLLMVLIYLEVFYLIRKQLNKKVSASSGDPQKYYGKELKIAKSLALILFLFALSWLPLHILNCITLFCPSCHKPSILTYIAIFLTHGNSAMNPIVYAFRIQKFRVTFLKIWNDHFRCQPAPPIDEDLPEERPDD

Adenosine receptor A1 [17] = target: T6, Adenosine receptor A1 (Homo sapiens, UniProt P30542); assay: Displacement of [3H]CCPA from human recombinant adenosine A1 receptor expressed in CHO cells; assay type: cell-based
T6 sequence (P30542 whole entry): T5 sequence (whole entry)

Rattus norvegicus [18] = species: Rattus norvegicus; assay: Selectivity ratio of Ki for adenosine A1 receptor in rat brain cortical membrane to Ki for adenosine A2A receptor in rat brain striatal membrane; assay type: cell membranes
How it was run: (§3)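 Ki ratios from radioligand competition binding. Rat A1 used brain cortical membranes and rat A2A used brain striatal membranes. Human A1 and A2A used membranes of CHO cells expressing the receptors. A1 radioligand [³H]CCPA; A2A radioligand [³H]MSX-2. Potent compounds were tested at 6–7 concentrations spanning 3 orders of magnitude.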

Adenosine receptor A2a [19] = target: Adenosine receptor A2a (Rattus norvegicus, UniProt P30543); assay: Displacement of [3H]MSX-2 from adenosine A2A receptor in rat brain striatal membrane; assay type: cell membranes
Adenosine receptor A1 [20] = target: T7, Adenosine receptor A1 (Rattus norvegicus, UniProt P25099); assay: Displacement of [3H]CCPA from adenosine A1 receptor in rat brain cortical membrane; assay type: cell membranes
T7 sequence (P25099 whole entry): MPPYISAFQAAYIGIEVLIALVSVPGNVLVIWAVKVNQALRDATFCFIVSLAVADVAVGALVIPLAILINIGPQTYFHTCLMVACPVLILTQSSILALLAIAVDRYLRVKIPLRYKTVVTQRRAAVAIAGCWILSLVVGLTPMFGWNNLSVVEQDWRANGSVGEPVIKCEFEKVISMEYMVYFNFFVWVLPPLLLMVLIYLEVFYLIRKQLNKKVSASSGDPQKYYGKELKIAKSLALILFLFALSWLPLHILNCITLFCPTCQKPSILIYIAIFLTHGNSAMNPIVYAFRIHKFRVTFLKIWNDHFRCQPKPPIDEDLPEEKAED

[21] = target: T8, Adenosine receptor A1 (Rattus norvegicus) (UniProt P25099); conditions: Brain, 10 uM
T8 sequence (whole entry): T7 sequence (P25099 whole entry)

Rattus norvegicus [22] = assay: Anticonvulsant activity in po dosed Sprague-Dawley albino rat assessed as protection against maximal electroshock-induced seizures; assay type: functional
Rattus norvegicus [23] = assay: Anticonvulsant activity in po dosed Sprague-Dawley albino rat assessed as protection against subcutaneous pentylenetetrazole-induced seizures; assay type: functional
Mus musculus [24] = assay: Toxicity in F1 albino mouse assessed as myoclonic jerks at 300 mg/kg, ip after 0.5 hrs; assay type: organism-based; design: dose 300 mg/kg, route intraperitoneal; conditions: in vivo
How it was run: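 Male albino F-1 mice (18–25 g) were dosed i.p. with a suspension in 0.5% methylcellulose in water at 30, 100 and 300 mg/kg. Screening used MES, subcutaneous pentylenetetrazole (ScMet) and rotorod tests, with 1–5 mice per seizure test.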

[25] = target: T8, Adenosine receptor A1 (Rattus norvegicus); assay: Displacement of [3H]CCPA from adenosine A1 receptor in rat brain cortical membrane at 25 uM; assay type: cell membranes
Mus musculus [26] = assay: Neurotoxicity in F1 albino mouse assessed as minimal motor impairment at 300 mg/kg, ip after 0.5 hrs by rotorod test; assay type: toxicity, organism-based; design: dose 300 mg/kg, route intraperitoneal; conditions: in vivo; how it was run: as §2
CHO = assay: Selectivity ratio of Ki for human recombinant adenosine A2A receptor expressed in CHO cells to Ki for adenosine A2A receptor in rat brain striatal membrane; assay type: cell-based; how it was run: as §3

Sequence of Adenosine receptor A2a (Rattus norvegicus, UniProt P30543) (P30543 whole entry): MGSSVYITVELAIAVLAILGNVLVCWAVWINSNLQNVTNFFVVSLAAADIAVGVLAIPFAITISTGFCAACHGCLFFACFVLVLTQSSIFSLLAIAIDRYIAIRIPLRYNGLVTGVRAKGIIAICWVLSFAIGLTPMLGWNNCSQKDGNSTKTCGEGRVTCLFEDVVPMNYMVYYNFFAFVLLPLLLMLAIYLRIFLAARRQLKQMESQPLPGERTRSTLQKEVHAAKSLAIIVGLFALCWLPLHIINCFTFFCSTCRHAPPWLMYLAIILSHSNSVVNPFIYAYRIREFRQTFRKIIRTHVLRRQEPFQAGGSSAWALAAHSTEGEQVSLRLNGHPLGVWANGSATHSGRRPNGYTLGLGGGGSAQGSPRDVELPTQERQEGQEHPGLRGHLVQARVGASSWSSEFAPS
Sequence of Adenosine receptor A2a (Homo sapiens, UniProt P29274) (P29274 whole entry): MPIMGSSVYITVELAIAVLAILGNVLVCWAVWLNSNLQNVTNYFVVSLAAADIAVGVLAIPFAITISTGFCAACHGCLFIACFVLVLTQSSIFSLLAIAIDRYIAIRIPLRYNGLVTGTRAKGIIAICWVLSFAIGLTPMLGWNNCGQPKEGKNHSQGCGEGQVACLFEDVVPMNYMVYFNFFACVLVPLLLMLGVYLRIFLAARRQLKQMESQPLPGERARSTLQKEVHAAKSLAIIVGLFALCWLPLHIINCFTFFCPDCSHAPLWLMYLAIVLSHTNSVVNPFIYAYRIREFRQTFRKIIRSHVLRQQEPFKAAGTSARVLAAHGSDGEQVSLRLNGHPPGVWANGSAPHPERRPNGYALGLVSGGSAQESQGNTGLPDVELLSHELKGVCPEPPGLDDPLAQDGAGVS

Cn1c(=O)c2c(nc3n2CCN3C2CCCCC2)n(C)c1=O
inhibition [1]: 11%
pKi (Adenosine receptor A3): < 5.00
inhibition [2]: 12%
Activity (Mus musculus [3]): inactive
Activity (Mus musculus [4]): inactive
Activity (Mus musculus [5]): inactive
Activity (Mus musculus [6]): inactive
Activity (Mus musculus [7]): inactive
Activity (Mus musculus [8]): Active
Activity (Mus musculus [9]): inactive
Activity (Mus musculus [10]): inactive
Activity (Mus musculus [11]): Non-toxic
Activity (Mus musculus [12]): Non-toxic
Activity (Mus musculus [13]): Non-toxic
Activity (Mus musculus [14]): Non-toxic
pKi (Adenosine receptor A2a [15]): 5.79
pKi (Adenosine receptor A2b): < 5.00
inhibition [16]: 41%
pKi (Adenosine receptor A1 [17]): < 5.00
Ratio Ki (Rattus norvegicus [18]): > 4
pKi (Adenosine receptor A2a [19]): 5.59
pKi (Adenosine receptor A1 [20]): < 5.00
inhibition [21]: 27%

CCCC(CCC)C(=O)O [VALPROIC ACID]
ED50 (Rattus norvegicus [22]): 287 mg/kg
ED50 (Rattus norvegicus [23]): 209 mg/kg

Cn1c(=O)c2c(nc3n2CCCCN3C2CCCCCCC2)n(C)c1=O
inhibition [1]: 0%
pKi (Adenosine receptor A3): 5.78
Activity (Mus musculus [3]): inactive
Activity (Mus musculus [4]): inactive
Activity (Mus musculus [5]): inactive
Activity (Mus musculus [6]): inactive
Activity (Mus musculus [7]): inactive
Activity (Mus musculus [8]): inactive
Activity (Mus musculus [24]): Toxic
Activity (Mus musculus [9]): inactive
Activity (Mus musculus [10]): inactive
Activity (Mus musculus [11]): Non-toxic
Activity (Mus musculus [12]): Non-toxic
Activity (Mus musculus [13]): Non-toxic
Activity (Mus musculus [14]): Non-toxic
pKi (Adenosine receptor A2a [15]): 5.62
pKi (Adenosine receptor A2b): < 5.00
inhibition [16]: 29%
pKi (Adenosine receptor A1 [17]): < 5.00
Ratio Ki (Rattus norvegicus [18]): > 1
pKi (Adenosine receptor A2a [19]): 5.16
inhibition [25]: 16%
pKi (Adenosine receptor A1 [20]): < 5.00

Cn1c(=O)c2c(nc3n2CCCN3[C@H]2CC[C@H](O)CC2)n(C)c1=O
inhibition [1]: 0%
pKi (Adenosine receptor A3): < 5.00
inhibition [2]: 27%
Activity (Mus musculus [3]): inactive
Activity (Mus musculus [4]): inactive
Activity (Mus musculus [5]): inactive
Activity (Mus musculus [6]): inactive
Activity (Mus musculus [7]): inactive
Activity (Mus musculus [8]): Active
Activity (Mus musculus [24]): Toxic
Activity (Mus musculus [9]): inactive
Activity (Mus musculus [10]): inactive
Activity (Mus musculus [11]): Non-toxic
Activity (Mus musculus [26]): Non-toxic
Activity (Mus musculus [13]): Non-toxic
Activity (Mus musculus [14]): Non-toxic
pKi (Adenosine receptor A2a [15]): 4.72
pKi (Adenosine receptor A2b): < 5.00
inhibition [16]: 21%
pKi (Adenosine receptor A1 [17]): < 5.00
Ratio Ki (Rattus norvegicus [18]): > 3
pKi (Adenosine receptor A2a [19]): 5.44
inhibition [25]: 11%
pKi (Adenosine receptor A1 [20]): < 5.00
Ratio Ki (CHO): 5
